Reference: ChEMBL document CHEMBL1147591, “A novel class of apical sodium-dependent bile acid transporter inhibitors: the amphiphilic 4-oxo-1-phenyl-1,4-dihydroquinoline derivatives” (Bioorg Med Chem Lett, 2004)
One block for each compound: values may come before it.

Assays:
[1] = test system: Ileal sodium/bile acid cotransporter (hamster); assay: Inhibition of ASBT as [3H]taurocholate uptake in hamster ileal ring at 30 ug/mL; settings: Syrian hamster
Mesocricetus auratus [2] = assay: Evaluated for total non HDL- cholesterol in hamster at a dose of 10.0 mg/kg
Cricetinae gen. sp. [3] = assay: Evaluated for total serum cholesterol in hamster at a dose of 0.3 mg/kg; assay type: functional
Procedure, shortened: (§1)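 Chow-fed male Syrian golden hamsters dosed orally by gavage in 0.5% carboxymethylcellulose vehicle once daily in the evening for 14 consecutive days at 0.3, 1, 3, 10, 30 or 100 mg/kg/day. Chow and water were given freely and animals weighed daily. They were sacrificed the morning after the 14th dose. Serum was assayed for triglycerides, total cholesterol and lipoprotein cholesterol (VLDL+LDL, HDL).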

Cricetinae gen. sp. [4] = assay: Evaluated for total HDL-cholesterol in hamster at a dose of 0.3 mg/kg; assay type: functional
Procedure, shortened: as §1

[5] = Ratio between total non HDL-cholesterol and HDL-cholesterol in hamster at a dose of 100.0 mg/kg; assay type: functional
Procedure, shortened: (§2)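 Chow-fed male Syrian golden hamsters were dosed by oral gavage in 0.5% carboxymethylcellulose each evening for 14 consecutive days, with free access to chow and water. Animals were weighed daily and killed the morning after the 14th dose. Serum lipoprotein cholesterol profiles were measured, and the ratio of non-HDL (VLDL plus LDL) cholesterol to HDL-cholesterol was calculated.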

[6] = Ratio between total non HDL-cholesterol and HDL-cholesterol in hamster at a dose of 1.0 mg/kg; assay type: functional
Procedure, shortened: as §2

Cricetinae gen. sp. [7] = assay: Evaluated for total serum cholesterol in hamster at a dose of 1.0 mg/kg; assay type: functional, Cricetulus griseus
Procedure, shortened: as §1

Cricetinae gen. sp. [8] = assay: Evaluated for total non HDL- cholesterol in hamster at a dose of 30.0 mg/kg; assay type: functional
Procedure, shortened: as §1

Cricetinae gen. sp. [9] = assay: Evaluated for total serum cholesterol in hamster at a dose of 30.0 mg/kg; assay type: functional
Procedure, shortened: as §1

Cricetinae gen. sp. [10] = assay: Evaluated for total HDL-cholesterol in hamster at a dose of 100.0 mg/kg; assay type: functional
Procedure, shortened: as §1

Cricetinae gen. sp. [11] = assay: Evaluated for total triglycerides in hamster at a dose of 3.0 mg/kg; assay type: functional, Cricetulus griseus
Procedure, shortened: as §1

[12] = Ratio between total non HDL-cholesterol and HDL-cholesterol in hamster at a dose of 3.0 mg/kg; assay type: functional
Procedure, shortened: as §2

Cricetinae gen. sp. [13] = assay: Evaluated for total triglycerides in hamster at a dose of 1.0 mg/kg; assay type: functional, Cricetulus griseus
Procedure, shortened: as §1

Cricetinae gen. sp. [14] = assay: Evaluated for total non HDL- cholesterol in hamster at a dose of 100.0 mg/kg; assay type: functional
Procedure, shortened: as §1

Cricetinae gen. sp. [15] = assay: Evaluated for total triglycerides in hamster at a dose of 10.0 mg/kg; assay type: functional, Cricetulus griseus
Procedure, shortened: as §1

Cricetinae gen. sp. [16] = assay: Evaluated for total non HDL- cholesterol in hamster at a dose of 3.0 mg/kg; assay type: functional
Procedure, shortened: as §1

Cricetinae gen. sp. [17] = assay: Evaluated for total HDL-cholesterol in hamster at a dose of 1.0 mg/kg; assay type: functional
Procedure, shortened: as §1

Cricetinae gen. sp. [18] = assay: Evaluated for total non HDL- cholesterol in hamster at a dose of 1.0 mg/kg; assay type: functional
Procedure, shortened: as §1

Cricetinae gen. sp. [19] = assay: Evaluated for total HDL-cholesterol in hamster at a dose of 10.0 mg/kg; assay type: functional
Procedure, shortened: as §1

Cricetinae gen. sp. [20] = assay: Evaluated for total serum cholesterol in hamster at a dose of 10.0 mg/kg; assay type: functional, Cricetulus griseus
Procedure, shortened: as §1

[21] = Ratio between total non HDL-cholesterol and HDL-cholesterol in hamster at a dose of 10.0 mg/kg; assay type: functional
Procedure, shortened: as §2

[22] = Ratio between total non HDL-cholesterol and HDL-cholesterol in hamster at a dose of 0.3 mg/kg; assay type: functional
Procedure, shortened: as §2

Cricetinae gen. sp. [23] = assay: Evaluated for total triglycerides in hamster at a dose of 0.3 mg/kg; assay type: functional, Cricetulus griseus
Procedure, shortened: as §1

Cricetinae gen. sp. [24] = assay: Evaluated for total non HDL- cholesterol in hamster at a dose of 0.3 mg/kg; assay type: functional
Procedure, shortened: as §1

Cricetinae gen. sp. [25] = assay: Evaluated for total triglycerides in hamster at a dose of 30.0 mg/kg; assay type: functional, Cricetulus griseus
Procedure, shortened: as §1

[26] = Ratio between total non HDL-cholesterol and HDL-cholesterol in hamster at a dose of 30.0 mg/kg; assay type: functional
Procedure, shortened: as §2

Cricetinae gen. sp. [27] = assay: Evaluated for total HDL-cholesterol in hamster at a dose of 3.0 mg/kg; assay type: functional
Procedure, shortened: as §1

Mesocricetus auratus [28] = assay: Evaluated for total triglycerides in hamster at a dose of 100.0 mg/kg
Cricetinae gen. sp. [29] = assay: Evaluated for total serum cholesterol in hamster at a dose of 100.0 mg/kg; assay type: functional, Cricetulus griseus
Procedure, shortened: as §1

Cricetinae gen. sp. [30] = assay: Evaluated for total serum cholesterol in hamster at a dose of 3.0 mg/kg; assay type: functional, Cricetulus griseus
Procedure, shortened: as §1

Cricetinae gen. sp. [31] = assay: Evaluated for total HDL-cholesterol in hamster at a dose of 30.0 mg/kg; assay type: functional
Procedure, shortened: as §1

inhibition at 30 µg/mL [1]: 83%
SMILES: CCN(C(=O)c1cn(-c2cc(OC)cc(OCCCCCCCC[N+]34CCN(CC3)CC4)c2)c2cc(OC)ccc2c1=O)c1cc(F)cc(F)c1

inhibition at 30 µg/mL [1]: 71%
SMILES: CCN(C(=O)c1cn(-c2cc(OC)cc(OCc3ccc(C[N+]45CCN(CC4)CC5)cc3)c2)c2cc(OC)ccc2c1=O)c1cc(F)cc(F)c1

inhibition at 30 µg/mL [1]: 94%
SMILES: CCN(C(=O)c1cn(-c2cc(OC)cc(OC)c2)c2cc(OCCCCCCCC[N+]34CCN(CC3)CC4)ccc2c1=O)c1cc(F)cc(F)c1

inhibition at 30 µg/mL [1]: 71%
SMILES: CCN(C(=O)c1cn(-c2cc(OC)cc(OC)c2)c2cc(OCc3ccc(C[N+]45CCN(CC4)CC5)cc3)ccc2c1=O)c1cc(F)cc(F)c1

inhibition at 30 µg/mL [1]: 24%
SMILES: CCN(C(=O)c1cn(-c2cc(OC)cc(OC)c2)c2cc(OCCCC[N+]34CCN(CC3)CC4)ccc2c1=O)c1cc(F)cc(F)c1

SMILES: CCN(C(=O)c1cn(-c2cc(OC)cc(OC)c2)c2cc(OCCCCCCC[N+]34CCN(CC3)CC4)ccc2c1=O)c1cc(F)cc(F)c1.[Br-]
Non-HDL-C (Mesocricetus auratus [2]): 74.3 mg/dL
TC (Cricetinae gen. sp. [3]): 157.4 mg/dL
HDL-C (Cricetinae gen. sp. [4]): 81.8 mg/dL
Ratio [5]: 0.9
Ratio [6]: 1.1
TC (Cricetinae gen. sp. [7]): 166.9 mg/dL
Non-HDL-C (Cricetinae gen. sp. [8]): 78.9 mg/dL
TC (Cricetinae gen. sp. [9]): 142.8 mg/dL
HDL-C (Cricetinae gen. sp. [10]): 61.9 mg/dL
TG (Cricetinae gen. sp. [11]): 270.8 mg/dL
Ratio [12]: 1.2
TG (Cricetinae gen. sp. [13]): 249.3 mg/dL
Non-HDL-C (Cricetinae gen. sp. [14]): 57 mg/dL
TG (Cricetinae gen. sp. [15]): 217.6 mg/dL
Non-HDL-C (Cricetinae gen. sp. [16]): 94.1 mg/dL
HDL-C (Cricetinae gen. sp. [17]): 81.7 mg/dL
Non-HDL-C (Cricetinae gen. sp. [18]): 85.2 mg/dL
HDL-C (Cricetinae gen. sp. [19]): 69.8 mg/dL
TC (Cricetinae gen. sp. [20]): 144.1 mg/dL
Ratio [21]: 1.1
Ratio [22]: 0.9
TG (Cricetinae gen. sp. [23]): 142.7 mg/dL
Non-HDL-C (Cricetinae gen. sp. [24]): 75.7 mg/dL
TG (Cricetinae gen. sp. [25]): 235 mg/dL
Ratio [26]: 1.3
inhibition at 30 µg/mL [1]: 100%
HDL-C (Cricetinae gen. sp. [27]): 80.2 mg/dL
TG (Mesocricetus auratus [28]): 217.7 mg/dL
TC (Cricetinae gen. sp. [29]): 118.9 mg/dL
TC (Cricetinae gen. sp. [30]): 174.3 mg/dL
HDL-C (Cricetinae gen. sp. [31]): 63.9 mg/dL

inhibition at 30 µg/mL [1]: 64%
SMILES: CCN(C(=O)c1cn(-c2cc(OC)cc(OC)c2)c2cc(OC)ccc2c1=O)c1cc(F)cc(F)c1

inhibition at 30 µg/mL [1]: 64%
SMILES: CCN(C(=O)c1cn(-c2ccc(OC)cc2)c2cc(OC)ccc2c1=O)c1cc(F)cc(F)c1

inhibition at 30 µg/mL [1]: 83%
SMILES: CCN(C(=O)c1cn(-c2cc(OC)cc(OCCCCCC[N+]34CCN(CC3)CC4)c2)c2cc(OC)ccc2c1=O)c1cc(F)cc(F)c1

inhibition at 30 µg/mL [1]: 41%
SMILES: CCN(C(=O)c1cn(-c2ccc(OCc3ccc(C[N+]45CCN(CC4)CC5)cc3)cc2)c2cc(OC)ccc2c1=O)c1cc(F)cc(F)c1

inhibition at 30 µg/mL [1]: 86%
SMILES: CCN(C(=O)c1cn(-c2cc(OC)cc(OCCCCCCC[N+]34CCN(CC3)CC4)c2)c2cc(OC)ccc2c1=O)c1cc(F)cc(F)c1

inhibition at 30 µg/mL [1]: 67%
SMILES: CCN(C(=O)c1cn(-c2cc(OC)cc(OC)c2)c2cc(OCCCCC[N+]34CCN(CC3)CC4)ccc2c1=O)c1cc(F)cc(F)c1

inhibition at 30 µg/mL [1]: 88%
SMILES: CCN(C(=O)c1cn(-c2cc(OC)cc(OC)c2)c2cc(OCCCCCC[N+]34CCN(CC3)CC4)ccc2c1=O)c1cc(F)cc(F)c1
